Assay results as given in article PMC13170702 (Nuclear medicine and biology, 2025).

Assay: organ radiation dose estimates, OLINDA 1.1, ICRP-60
Type: in vivo, human
Procedure, shortened: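 Whole-body PET-MR ran as nine scans to 214 min. Organ VOIs were drawn in AMIDE, giving decay-corrected %IA per VOI; remainder = whole body minus measured organs. TIACs came from the exponential model (EXM) in OLINDA 1.1. Per-participant organ doses used 70 kg adult male or 55 kg female models in OLINDA 1.1. Effective dose (mSv) = organ absorbed doses × ICRP-60 tissue weighting factors.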

For `COC(=O)[C@@H](N)CC(=O)Nc1ccc2c(c1)Cc1cc([18F])ccc1-2` [[^18F]RP-115, methyl N^4-(7-[^18F]fluoro-9H-fluoren-2-yl)asparaginate], the “Estimated dose, Upper, lower intestine wall” value (Female n=4, mean±SD) was 0.0160±0.0012 mGy/MBq, the “Estimated dose, Urinary bladder wall” value (Female n=4, mean±SD) was 0.0588±0.0438 mGy/MBq and the “Estimated dose, Uterus” value (Female n=4, mean±SD) was 0.0569±0.0512 mGy/MBq. For the same compound, the “Effective dose (whole body)” value (M1 (326 MBq)) was 6.74 mSv, the “Estimated absorbed dose, Adrenals” value (M1 (326 MBq)) was 6.51 mGy and the “Estimated absorbed dose, Brain” value (M1 (326 MBq)) was 5.63 mGy. For the same compound, the “Estimated absorbed dose, Breasts” value (M1 (326 MBq)) was 2.73 mGy, the “Estimated absorbed dose, Gallbladder wall” value (M1 (326 MBq)) was 9.08 mGy and the “Estimated absorbed dose, Heart wall” value (M1 (326 MBq)) was 8.79 mGy. For the same compound, the “Estimated absorbed dose, Kidneys” value (M1 (326 MBq)) was 72.0 mGy, the “Estimated absorbed dose, Liver” value (M1 (326 MBq)) was 16.0 mGy and the “Estimated absorbed dose, Lower large intestine wall” value (M1 (326 MBq)) was 3.45 mGy. The “Estimated absorbed dose, Lungs” value (M1 (326 MBq)) was 19.7 mGy, the “Estimated absorbed dose, Muscle” value (M1 (326 MBq)) was 3.00 mGy and the “Estimated absorbed dose, Osteogenic cells” value (M1 (326 MBq)) was 4.07 mGy. The “Estimated absorbed dose, Pancreas” value (M1 (326 MBq)) was 6.41 mGy, the “Estimated absorbed dose, Red marrow” value (M1 (326 MBq)) was 3.42 mGy and the “Estimated absorbed dose, Remainder” value (M1 (326 MBq)) was 4.10 mGy. The “Estimated absorbed dose, Skin” value (M1 (326 MBq)) was 2.10 mGy, the “Estimated absorbed dose, Small intestine” value (M1 (326 MBq)) was 13.8 mGy and the “Estimated absorbed dose, Spleen” value (M1 (326 MBq)) was 21.3 mGy. For the same compound, the “Estimated absorbed dose, Stomach wall” value (M1 (326 MBq)) was 4.33 mGy, the “Estimated absorbed dose, Testes” value (M1 (326 MBq)) was 2.12 mGy and the “Estimated absorbed dose, Thymus” value (M1 (326 MBq)) was 16.7 mGy. For the same compound, the “Estimated absorbed dose, Thyroid” value (M1 (326 MBq)) was 3.39 mGy, the “Estimated absorbed dose, Upper, lower intestine wall” value (M1 (326 MBq)) was 5.37 mGy and the “Estimated absorbed dose, Urinary bladder wall” value (M1 (326 MBq)) was 3.65 mGy. The “Effective dose (whole body)” value (M2 (289 MBq)) was 5.48 mSv, the “Estimated absorbed dose, Adrenals” value (M2 (289 MBq)) was 4.94 mGy and the “Estimated absorbed dose, Brain” value (M2 (289 MBq)) was 3.03 mGy. For the same compound, the “Estimated absorbed dose, Breasts” value (M2 (289 MBq)) was 2.26 mGy, the “Estimated absorbed dose, Gallbladder wall” value (M2 (289 MBq)) was 6.41 mGy and the “Estimated absorbed dose, Heart wall” value (M2 (289 MBq)) was 6.46 mGy. For the same compound, the “Estimated absorbed dose, Kidneys” value (M2 (289 MBq)) was 37.8 mGy, the “Estimated absorbed dose, Liver” value (M2 (289 MBq)) was 16.6 mGy and the “Estimated absorbed dose, Lower large intestine wall” value (M2 (289 MBq)) was 2.97 mGy. For the same compound, the “Estimated absorbed dose, Lungs” value (M2 (289 MBq)) was 11.0 mGy, the “Estimated absorbed dose, Muscle” value (M2 (289 MBq)) was 2.55 mGy and the “Estimated absorbed dose, Osteogenic cells” value (M2 (289 MBq)) was 3.58 mGy. For the same compound, the “Estimated absorbed dose, Pancreas” value (M2 (289 MBq)) was 4.30 mGy, the “Estimated absorbed dose, Red marrow” value (M2 (289 MBq)) was 2.76 mGy and the “Estimated absorbed dose, Remainder” value (M2 (289 MBq)) was 3.32 mGy. The “Estimated absorbed dose, Skin” value (M2 (289 MBq)) was 1.85 mGy, the “Estimated absorbed dose, Small intestine” value (M2 (289 MBq)) was 9.32 mGy and the “Estimated absorbed dose, Spleen” value (M2 (289 MBq)) was 7.24 mGy. The “Estimated absorbed dose, Stomach wall” value (M2 (289 MBq)) was 3.41 mGy, the “Estimated absorbed dose, Testes” value (M2 (289 MBq)) was 2.02 mGy and the “Estimated absorbed dose, Thymus” value (M2 (289 MBq)) was 4.68 mGy. For the same compound, the “Estimated absorbed dose, Thyroid” value (M2 (289 MBq)) was 2.23 mGy, the “Estimated absorbed dose, Upper, lower intestine wall” value (M2 (289 MBq)) was 4.24 mGy and the “Estimated absorbed dose, Urinary bladder wall” value (M2 (289 MBq)) was 4.70 mGy. For the same compound, the “Effective dose (whole body)” value (M3 (70.3 MBq)) was 1.52 mSv, the “Estimated absorbed dose, Adrenals” value (M3 (70.3 MBq)) was 1.21 mGy and the “Estimated absorbed dose, Brain” value (M3 (70.3 MBq)) was 0.820 mGy. For the same compound, the “Estimated absorbed dose, Breasts” value (M3 (70.3 MBq)) was 0.560 mGy, the “Estimated absorbed dose, Gallbladder wall” value (M3 (70.3 MBq)) was 1.35 mGy and the “Estimated absorbed dose, Heart wall” value (M3 (70.3 MBq)) was 1.79 mGy. For the same compound, the “Estimated absorbed dose, Kidneys” value (M3 (70.3 MBq)) was 12.7 mGy, the “Estimated absorbed dose, Liver” value (M3 (70.3 MBq)) was 2.61 mGy and the “Estimated absorbed dose, Lower large intestine wall” value (M3 (70.3 MBq)) was 0.670 mGy. The “Estimated absorbed dose, Lungs” value (M3 (70.3 MBq)) was 3.91 mGy, the “Estimated absorbed dose, Muscle” value (M3 (70.3 MBq)) was 0.605 mGy and the “Estimated absorbed dose, Osteogenic cells” value (M3 (70.3 MBq)) was 0.837 mGy. The “Estimated absorbed dose, Pancreas” value (M3 (70.3 MBq)) was 1.33 mGy, the “Estimated absorbed dose, Red marrow” value (M3 (70.3 MBq)) was 0.662 mGy and the “Estimated absorbed dose, Remainder” value (M3 (70.3 MBq)) was 0.780 mGy. The “Estimated absorbed dose, Skin” value (M3 (70.3 MBq)) was 0.434 mGy, the “Estimated absorbed dose, Small intestine” value (M3 (70.3 MBq)) was 1.61 mGy and the “Estimated absorbed dose, Spleen” value (M3 (70.3 MBq)) was 2.28 mGy. The “Estimated absorbed dose, Stomach wall” value (M3 (70.3 MBq)) was 0.815 mGy, the “Estimated absorbed dose, Testes” value (M3 (70.3 MBq)) was 0.479 mGy and the “Estimated absorbed dose, Thymus” value (M3 (70.3 MBq)) was 1.64 mGy. The “Estimated absorbed dose, Thyroid” value (M3 (70.3 MBq)) was 0.643 mGy, the “Estimated absorbed dose, Upper, lower intestine wall” value (M3 (70.3 MBq)) was 0.879 mGy and the “Estimated absorbed dose, Urinary bladder wall” value (M3 (70.3 MBq)) was 1.96 mGy. The “Effective dose (whole body)” value (M4 (153 MBq)) was 2.89 mSv, the “Estimated absorbed dose, Adrenals” value (M4 (153 MBq)) was 3.04 mGy and the “Estimated absorbed dose, Brain” value (M4 (153 MBq)) was 2.44 mGy. For the same compound, the “Estimated absorbed dose, Breasts” value (M4 (153 MBq)) was 1.31 mGy, the “Estimated absorbed dose, Gallbladder wall” value (M4 (153 MBq)) was 3.80 mGy and the “Estimated absorbed dose, Heart wall” value (M4 (153 MBq)) was 1.79 mGy. For the same compound, the “Estimated absorbed dose, Liver” value (M4 (153 MBq)) was 2.12 mGy, the “Estimated absorbed dose, Lower large intestine wall” value (M4 (153 MBq)) was 2.51 mGy and the “Estimated absorbed dose, Lungs” value (M4 (153 MBq)) was 4.01 mGy. The “Estimated absorbed dose, Muscle” value (M4 (153 MBq)) was 35.0 mGy, the “Estimated absorbed dose, Osteogenic cells” value (M4 (153 MBq)) was 5.85 mGy and the “Estimated absorbed dose, Pancreas” value (M4 (153 MBq)) was 1.52 mGy. For the same compound, the “Estimated absorbed dose, Red marrow” value (M4 (153 MBq)) was 2.02 mGy, the “Estimated absorbed dose, Remainder” value (M4 (153 MBq)) was 1.96 mGy and the “Estimated absorbed dose, Skin” value (M4 (153 MBq)) was 4.45 mGy. The “Estimated absorbed dose, Small intestine” value (M4 (153 MBq)) was 1.69 mGy, the “Estimated absorbed dose, Spleen” value (M4 (153 MBq)) was 2.12 mGy and the “Estimated absorbed dose, Stomach wall” value (M4 (153 MBq)) was 1.10 mGy. For the same compound, the “Estimated absorbed dose, Testes” value (M4 (153 MBq)) was 7.89 mGy, the “Estimated absorbed dose, Thymus” value (M4 (153 MBq)) was 1.19 mGy and the “Estimated absorbed dose, Thyroid” value (M4 (153 MBq)) was 7.36 mGy. The “Estimated absorbed dose, Upper, lower intestine wall” value (M4 (153 MBq)) was 2.17 mGy, the “Estimated absorbed dose, Urinary bladder wall” value (M4 (153 MBq)) was 2.81 mGy and the “Effective dose (whole body)” value (Male n=4, mean±SD) was 0.0196±0.0019 mSv/MBq. For the same compound, the “Estimated dose, Adrenals” value (Male n=4, mean±SD) was 0.0181±0.00135 mGy/MBq, the “Estimated dose, Brain” value (Male n=4, mean±SD) was 0.0135±0.00305 mGy/MBq and the “Estimated dose, Breasts” value (Male n=4, mean±SD) was 0.00801±0.000253 mGy/MBq. The “Estimated dose, Gallbladder wall” value (Male n=4, mean±SD) was 0.0230±0.00361 mGy/MBq, the “Estimated dose, Heart wall” value (Male n=4, mean±SD) was 0.0214±0.00739 mGy/MBq and the “Estimated dose, Kidneys” value (Male n=4, mean±SD) was 0.142±0.0804 mGy/MBq. For the same compound, the “Estimated dose, Liver” value (Male n=4, mean±SD) was 0.0392±0.0195 mGy/MBq, the “Estimated dose, Lower, large intestine wall” value (Male n=4, mean±SD) was 0.0114±0.00246 mGy/MBq and the “Estimated dose, Lungs” value (Male n=4, mean±SD) was 0.0446±0.0167 mGy/MBq. The “Estimated dose, Muscle” value (Male n=4, mean±SD) was 0.0589±0.100 mGy/MBq, the “Estimated dose, Osteogenic cells” value (Male n=4, mean±SD) was 0.0180±0.0114 mGy/MBq and the “Estimated dose, Pancreas” value (Male n=4, mean±SD) was 0.0156±0.00485 mGy/MBq. The “Estimated dose, Red marrow” value (Male n=4, mean±SD) was 0.0104±0.00124 mGy/MBq, the “Estimated dose, Remainder” value (Male n=4, mean±SD) was 0.0117±0.000634 mGy/MBq and the “Estimated dose, Skin” value (Male n=4, mean±SD) was 0.0114±0.0101 mGy/MBq. For the same compound, the “Estimated dose, Small intestine” value (Male n=4, mean±SD) was 0.0269±0.0137 mGy/MBq, the “Estimated dose, Spleen” value (Male n=4, mean±SD) was 0.0340±0.0226 mGy/MBq and the “Estimated dose, Stomach wall” value (Male n=4, mean±SD) was 0.0108±0.00294 mGy/MBq. The “Estimated dose, Testes” value (Male n=4, mean±SD) was 0.0169±0.0202 mGy/MBq, the “Estimated dose, Thymus” value (Male n=4, mean±SD) was 0.0245±0.0190 mGy/MBq and the “Estimated dose, Thyroid” value (Male n=4, mean±SD) was 0.0178±0.0175 mGy/MBq. The “Estimated dose, Upper, lower intestine wall” value (Male n=4, mean±SD) was 0.0142±0.00181 mGy/MBq and the “Estimated dose, Urinary bladder wall” value (Male n=4, mean±SD) was 0.0180±0.00704 mGy/MBq.
